≈ marks a conversion by molar mass, not a printed value.
Experiments:
SARS-CoV-2 [1] = experiment: Antiviral activity against SARS-CoV-2 infected in Vero E6 cells assessed as inhibition of viral replication incubated for 25 to 26 hrs by EliSpot reader based analysis; type: functional, organism-based; conditions: Severe acute respiratory syndrome coronavirus 2, Vero C1008
Procedure, shortened: (§1)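 Antiviral assay in SARS-CoV-2-infected Vero E6 cells, with remdesivir and GC-376 as positive controls, n = 3 biological replicates, SD reported. The potency index is EC50(remdesivir)/EC50(test compound), both measured in this assay.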

Cathepsin F = target: T1, Cathepsin F (Homo sapiens, UniProt Q9UBX1); experiment: Inhibition of human Cathepsin F using Z-Phe-Arg-AMC as fluorogenic substrate incubated for 60 mins by FRET assay
T1 sequence (Q9UBX1 whole entry): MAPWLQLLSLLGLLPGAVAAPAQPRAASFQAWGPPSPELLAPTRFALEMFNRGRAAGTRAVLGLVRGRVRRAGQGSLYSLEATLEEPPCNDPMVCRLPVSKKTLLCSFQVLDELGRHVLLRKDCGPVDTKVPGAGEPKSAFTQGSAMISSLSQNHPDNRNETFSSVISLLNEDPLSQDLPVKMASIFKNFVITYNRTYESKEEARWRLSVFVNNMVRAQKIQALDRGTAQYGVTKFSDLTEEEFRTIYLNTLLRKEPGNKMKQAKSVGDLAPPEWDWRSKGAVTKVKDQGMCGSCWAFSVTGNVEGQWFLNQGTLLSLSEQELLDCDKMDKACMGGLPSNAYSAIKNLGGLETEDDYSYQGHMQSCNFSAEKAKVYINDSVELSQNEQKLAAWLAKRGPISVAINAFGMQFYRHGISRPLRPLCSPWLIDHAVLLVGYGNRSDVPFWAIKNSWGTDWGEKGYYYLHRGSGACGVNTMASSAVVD

[2] = Cytotoxicity against African green monkey Vero E6 cells assessed as reduction in cell viability incubated for 26 hrs by celltiter 96 aqueous non-radioactive cell proliferation assay; type: toxicity, cell-based, Vero C1008; conditions: chlorocebus sabaeus
Procedure, shortened: (§2)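 Cytotoxicity measured in Vero E6 cells run in parallel with the antiviral assay, n = 3 biological replicates, SD reported.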

[3] = Microsomal stability in human liver microsomes assessed as intrinsic clearance at 1 uM preincubated for 10 mins followed by NADPH addition and measured upto 60 mins by LC-MS/MS analysis; type: ADME, Microsome; conditions: time < 70 min, read-out: CLH
[4] = MRT (0 to infinity) in Sprague-Dawley rat at 2 mg/kg, iv measured upto 24 hrs by LC-MS/MS analysis; type: ADME, organism-based; conditions: in vivo
Procedure, shortened: (§3)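 Single-dose pharmacokinetics in Sprague–Dawley rats: 2 mg/kg given i.v. or 10 mg/kg given orally, in separate arms. Plasma parameters were derived for each route. Oral bioavailability (F) was obtained from the two arms. Values are mean ± SD, n = 3.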

[5] = Half life in Sprague-Dawley rat at 10 mg/kg, po measured upto 24 hrs by LC-MS/MS analysis; type: ADME, organism-based; conditions: in vivo; procedure, shortened: as §3
[6] = C0 in Sprague-Dawley rat at 2 mg/kg, iv measured upto 24 hrs by LC-MS/MS analysis; type: ADME, organism-based; conditions: in vivo; procedure, shortened: as §3
[7] = MRT (0 to infinity) in Sprague-Dawley rat at 10 mg/kg, po measured upto 24 hrs by LC-MS/MS analysis; type: ADME, organism-based; conditions: in vivo; procedure, shortened: as §3
[8] = Kinetic solubility of the compound at pH 7.3; type: physicochemical; conditions: buffer, read-out: Kinetic_solubility
Procedure, shortened: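 Kinetic solubility measured in phosphate buffer at pH 7.3.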

Cathepsin K = target: T2, Cathepsin K (Homo sapiens, UniProt P43235); experiment: Inhibition of human Cathepsin K using Ac-LR-AMC as fluorogenic substrate incubated for 60 mins by FRET assay
T2 sequence (P43235 whole entry): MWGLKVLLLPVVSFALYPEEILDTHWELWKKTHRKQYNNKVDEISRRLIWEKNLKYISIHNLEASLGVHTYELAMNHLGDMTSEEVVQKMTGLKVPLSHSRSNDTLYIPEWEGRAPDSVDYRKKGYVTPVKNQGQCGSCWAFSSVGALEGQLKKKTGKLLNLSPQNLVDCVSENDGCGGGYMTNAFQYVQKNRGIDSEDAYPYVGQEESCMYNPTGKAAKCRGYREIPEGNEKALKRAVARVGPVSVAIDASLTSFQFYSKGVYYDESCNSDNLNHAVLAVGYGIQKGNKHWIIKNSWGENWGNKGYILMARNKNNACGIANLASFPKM

[9] = Inhibition of SARS-CoV-1 main protease; parameters: species or system Severe acute respiratory syndrome-related coronavirus
Procedure, shortened: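 SARS-CoV-1 Mpro inhibition tested in addition to SARS-CoV-2 Mpro. Values are mean ± SD of three independent experiments.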

Procathepsin L = Procathepsin L (Homo sapiens, UniProt P07711); experiment: Inhibition of human Cathepsin L using Z-Leu-Arg-AMC as fluorogenic substrate incubated for 60 mins by FRET assay
Chain of Procathepsin L (P07711 whole entry): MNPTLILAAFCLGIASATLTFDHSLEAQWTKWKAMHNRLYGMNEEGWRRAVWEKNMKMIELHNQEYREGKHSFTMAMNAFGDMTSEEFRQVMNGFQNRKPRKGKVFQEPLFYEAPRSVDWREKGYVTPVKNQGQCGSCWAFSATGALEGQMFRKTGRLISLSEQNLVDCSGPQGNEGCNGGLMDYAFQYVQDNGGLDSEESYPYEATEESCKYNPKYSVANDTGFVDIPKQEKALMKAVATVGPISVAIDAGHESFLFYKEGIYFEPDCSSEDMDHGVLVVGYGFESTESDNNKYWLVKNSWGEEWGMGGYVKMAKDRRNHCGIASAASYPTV

Caspase-3 = target: T3, Caspase-3 (Homo sapiens, UniProt P42574); experiment: Inhibition of human caspase-3 using Ac-Asp-Glu-Val-Asp-pNA as substrate incubated for 60 mins by FRET assay
T3 sequence (P42574 whole entry): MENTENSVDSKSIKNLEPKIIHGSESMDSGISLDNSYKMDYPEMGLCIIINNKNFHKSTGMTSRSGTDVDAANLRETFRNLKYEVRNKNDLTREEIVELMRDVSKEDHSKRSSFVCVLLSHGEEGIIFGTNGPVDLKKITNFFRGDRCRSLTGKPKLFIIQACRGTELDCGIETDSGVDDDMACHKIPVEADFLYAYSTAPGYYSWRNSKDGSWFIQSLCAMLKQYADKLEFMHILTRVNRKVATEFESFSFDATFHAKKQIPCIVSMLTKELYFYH

[10] = Cmax in Sprague-Dawley rat at 10 mg/kg, po measured upto 24 hrs by LC-MS/MS analysis; type: ADME, organism-based; parameters: time < 24 hrs, dose 10 mg/kg, route po; conditions: in vivo; procedure, shortened: as §3
[11] = Cmax in Sprague-Dawley rat at 2 mg/kg, iv measured upto 24 hrs by LC-MS/MS analysis; type: ADME, organism-based; parameters: dose 2 mg/kg, time < 24 hrs, route iv; conditions: in vivo; procedure, shortened: as §3
[12] = Tmax in Sprague-Dawley rat at 2 mg/kg, iv measured upto 24 hrs by LC-MS/MS analysis; type: ADME, organism-based; conditions: in vivo; procedure, shortened: as §3
Cathepsin B = Cathepsin B (Homo sapiens, UniProt P07858); experiment: Inhibition of human Cathepsin B using Z-Leu-Arg-AMC as fluorogenic substrate incubated for 60 mins by FRET assay
[13] = AUC (0 to infinity) in Sprague-Dawley rat at 2 mg/kg, iv measured upto 24 hrs by LC-MS/MS analysis; type: ADME, organism-based; parameters: dose 2 mg/kg, time < 24 hrs, route iv; conditions: in vivo
[14] = AUC (0 to t) in Sprague-Dawley rat at 10 mg/kg, po measured upto 24 hrs by LC-MS/MS analysis; type: ADME, organism-based; parameters: dose 10 mg/kg, time < 24 hrs, route po; conditions: in vivo; procedure, shortened: as §3
[15] = target: Replicase polyprotein 1ab (Severe acute respiratory syndrome coronavirus 2, UniProt P0DTD1); experiment: Inhibition of SARS-CoV-2 main protease using MCA-AVLQSGFR-Lys(Dnp)-Lys-NH2 as fluorescent substrate preincubated for 10 mins followed by substrate addition and measured every 10 sec for 10 mins by FRET assay
[16] = Half life in Sprague-Dawley rat at 2 mg/kg, iv measured upto 24 hrs by LC-MS/MS analysis; type: ADME, organism-based; conditions: in vivo; procedure, shortened: as §3
[17] = Oral bioavailability in Sprague-Dawley rat at 10 mg/kg measured upto 24 hrs by LC-MS/MS analysis; type: ADME, organism-based; conditions: in vivo; procedure, shortened: as §3
[18] = AUC (0 to t) in Sprague-Dawley rat at 2 mg/kg, iv measured upto 24 hrs by LC-MS/MS analysis; type: ADME, organism-based; parameters: dose 2 mg/kg, time < 24 hrs, route iv; conditions: in vivo
[19] = Tmax in Sprague-Dawley rat at 10 mg/kg, po measured upto 24 hrs by LC-MS/MS analysis; type: ADME, organism-based; conditions: in vivo; procedure, shortened: as §3
[20] = AUC (0 to infinity) in Sprague-Dawley rat at 10 mg/kg, po measured upto 24 hrs by LC-MS/MS analysis; type: ADME, organism-based; parameters: dose 10 mg/kg, time < 24 hrs, route po; conditions: in vivo; procedure, shortened: as §3
[21] = Clearance in Sprague-Dawley rat at 2 mg/kg, iv measured upto 24 hrs by LC-MS/MS analysis; type: ADME, organism-based; conditions: in vivo; procedure, shortened: as §3
[22] = Cytotoxicity against African green monkey Vero E6 cells assessed as reduction in cell viability; type: toxicity, cell-based; conditions: chlorocebus sabaeus; procedure, shortened: as §2
SARS-CoV-2 [23] = experiment: Potency index, ratio of remdesivir EC50 to test compound EC50 for Antiviral activity against SARS-CoV-2 infected in Vero E6 cells assessed as inhibition of viral replication incubated for 25 to 26 hrs by EliSpot reader based analysis; type: functional, Severe acute respiratory syndrome coronavirus 2; procedure, shortened: as §1

## CC(C)C[C@H](NC(=O)OCc1ccccc1)C(=O)N[C@@H](C[C@@H]1CCNC1=O)C(O)S(=O)(=O)O (stereo partly specified)
SARS-CoV-2 [1]
  IC50: 200 nM
Cathepsin F
  IC50: 74 nM

## CCC(CC)COC(=O)[C@H](C)N[P@](=O)(OC[C@H]1O[C@@](C#N)(c2ccc3c(N)ncnn23)[C@H](O)[C@@H]1O)Oc1ccccc1
SARS-CoV-2 [1]
  IC50: 2800 nM

## O=C(c1cc(=O)[nH]c(=O)[nH]1)N1CCN(c2ccc(Cl)c(Cl)c2)CC1
SARS-CoV-2 [1]
  IC50: > 50000 nM
[2]
  CC50 at 26 h: > 100000 nM

## O=C(NCc1cccs1)[C@@H]1CN(C(=O)c2cccnc2)CCN1c1ccc(Cl)c(Cl)c1
[3]
  CLint scaled at 1 µM: 994 mL/min/kg
SARS-CoV-2 [1]
  IC50: 1100 nM
[4]
  MRT inf: 24 min
[5]
  half-life: 104 min
[6]
  C0 at 24 h: 1760 ng/mL
[7]
  MRT inf: 147 min
[8]
  solubility kinetic: 4.1 µg/mL (≈ 8.62 µM)
Cathepsin K
  IC50: 50000 nM
[9]
  IC50: 4610 nM
Procathepsin L
  IC50: 50000 nM
Caspase-3
  IC50: 50000 nM
[10]
  Cmax: 74.6 ng/mL
[11]
  Cmax: 1310 ng/mL
[12]
  Tmax: 4.8 min
Cathepsin B
  IC50: 50000 nM
[2]
  CC50 at 26 h: > 100000 nM
[13]
  AUC: 637 ng·h/mL
[14]
  AUC(0-t) at 24 h: 235 ng·h/mL
[15]
  IC50: 0.4 nM
[16]
  half-life: 21.6 min
[17]
  F: 72%
[18]
  AUC(0-t) at 24 h: 627 ng·h/mL
[19]
  Tmax: 30 min
[20]
  AUC: 230 ng·h/mL
[21]
  clearance: 52.3 mL/min/kg
Cathepsin F
  IC50: 50000 nM

## O=C(NCc1ccco1)[C@H]1CN(C(=O)c2cc(=O)[nH]c(=O)[nH]2)CCN1c1ccc(Cl)c(Cl)c1
[15]
  IC50: 2.98 nM

## O=c1[nH]cc(-c2cc(-c3cc(Cl)cc(OCc4ccccc4Cl)c3)c(=O)n(-c3cccnc3)c2)c(=O)[nH]1
[22]
  CC50: 1700 nM

## O=C(NCc1ccco1)C1CN(C(=O)c2cc(=O)[nH]c(=O)[nH]2)CCN1Cc1ccc(Cl)cc1Cl (stereo unspecified)
[15]
  IC50: 0.59 nM

## Cn1cnc(Cn2c(=O)[nH]/c(=N\c3cc4cn(C)nc4cc3Cl)n(Cc3cc(F)c(F)cc3F)c2=O)n1
SARS-CoV-2 [1]
  IC50: 370 nM
[2]
  CC50 at 26 h: > 100000 nM

## O=C(NCc1cccs1)[C@@H]1CN(C(=O)c2cncc3ccccc23)CCN1c1ccc(Cl)c(Cl)c1
SARS-CoV-2 [23]
  Ratio: 2.8
SARS-CoV-2 [1]
  IC50: 1000 nM
Cathepsin K
  IC50: 50000 nM
Procathepsin L
  IC50: 50000 nM
Caspase-3
  IC50: 50000 nM
Cathepsin B
  IC50: 50000 nM
[2]
  CC50 at 26 h: > 100000 nM
[15]
  IC50: 0.44 nM
Cathepsin F
  IC50: 50000 nM

## O=C(NCc1cccs1)[C@@H]1CN(C(=O)c2cc(=O)[nH]c(=O)[nH]2)CCN1Cc1ccc(Cl)cc1Cl
SARS-CoV-2 [1]
  IC50: > 50000 nM
[9]
  IC50: 1290 nM
[2]
  CC50 at 26 h: > 100000 nM
[15]
  IC50: 0.44 nM

## O=C(NCc1ccco1)[C@@H]1CN(C(=O)c2cc(=O)[nH]c(=O)[nH]2)CCN1Cc1ccc(Cl)cc1Cl
[9]
  IC50: 1650 nM
[15]
  IC50: 0.48 nM

## O=C(NCc1ccco1)[C@@H]1CN(C(=O)c2cc(=O)[nH]c(=O)[nH]2)CCN1c1ccc(Cl)c(Cl)c1
SARS-CoV-2 [1]
  IC50: > 50000 nM
[9]
  IC50: 1000 nM
[2]
  CC50 at 26 h: > 100000 nM
[15]
  IC50: 0.35 nM

## O=C(NCc1cccs1)C1CN(C(=O)c2cc(=O)[nH]c(=O)[nH]2)CCN1c1ccc(Cl)c(Cl)c1 (racemic)
[15]
  IC50: 0.61 nM

## O=C(NCc1ccco1)C1CN(C(=O)c2cc(=O)[nH]c(=O)[nH]2)CCN1c1ccc(Cl)c(Cl)c1 (racemic)
[15]
  IC50: 0.79 nM

## O=C(NCc1cccs1)[C@@H]1CN(C(=O)c2cc(=O)[nH]c(=O)[nH]2)CCN1c1ccc(Cl)c(Cl)c1 (racemic)
SARS-CoV-2 [1]
  IC50: > 50000 nM
[9]
  IC50: 1090 nM
[2]
  CC50 at 26 h: > 100000 nM
[15]
  IC50: 0.4 nM

Reference: ChEMBL document CHEMBL5104177, “Discovery and Crystallographic Studies of Trisubstituted Piperazine Derivatives as Non-Covalent SARS-CoV-2 Main Protease Inhibitors with High Target Specificity and Low Toxicity” (J Med Chem, 2022)
